ChEMBL document CHEMBL4819027, “Design, synthesis and biological evaluation of novel 2-(4-(1H-indazol-6-yl)-1H-pyrazol-1-yl)acetamide derivatives as potent VEGFR-2 inhibitors” (Eur J Med Chem, 2021)
Calls of active or inactive are those of the source. The rule behind the calls is not given here.

Experiments:
[1] = test system: HGC-27; experiment: Inhibition of colony formation in human HGC-27 cells at 1 uM after 12 days by crystal violet staining based assay; type: functional; details: HGC-27, 288 h, time 12 day
How it was run: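 HGC-27 cells (500/well, 6-well plates) attached 24 h at 37 °C, then kept 12 days in medium with compound (0.1, 0.5, 1 µM), 0.1% DMSO vehicle or 5 µM sorafenib. Washed with cold PBS, methanol-fixed, stained 0.1% crystal violet 30 min; colonies >50 cells photographed and counted.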

[2] = test system: HGC-27; experiment: Antimigratory activity against human HGC-27 cells assessed as relative closure of scratches at 0.5 uM measured after 6 hrs by scratch wound healing assay relative to control; type: functional
How it was run: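 HGC-27 monolayers at 80–90% confluence were serum-starved 12 h, then scratched to give 1 mm lanes. After a PBS wash, cells received complete medium with or without compound (0.1, 0.5, 1 μM). Wounds were imaged at 0, 6 and 24 h. Relative scratch closure was quantified against untreated control; mean ± SD of three experiments.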

[3] = test system: HGC-27; experiment: Antimigratory activity against human HGC-27 cells assessed as number of migration cells at 0.1 uM measured after 24 hrs by transwell migration assay (reference value: 320); type: functional
[4] = test system: HGC-27; experiment: Antimigratory activity against human HGC-27 cells assessed as number of migration cells at 0.5 uM measured after 24 hrs by transwell migration assay (reference value: 320); type: functional
[5] = test system: HGC-27; experiment: Antimigratory activity against human HGC-27 cells assessed as number of migration cells at 1 uM measured after 24 hrs by transwell migration assay (reference value: 320); type: functional
[6] = test system: HGC-27; experiment: Antiinvasive activity against human HGC-27 cells assessed as reduction in cell invasion measured after 24 hrs by transwell invasion assay; type: functional, cell-based
How it was run: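 Transwell inserts (12 μm pore) were precoated with Matrigel. HGC-27 cells at 5 × 10⁵ cells/mL were placed in the upper well in serum-free medium with compound (0.1, 0.5, 1 μM). The lower chamber held RPMI-1640 with 10% FBS. After 24 h at 37 °C, invaded cells were methanol-fixed and stained with 0.1% crystal violet. Cells were counted in three random fields; three independent experiments, mean ± SD.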

[7] = test system: HGC-27; experiment: Downregulation of MMP-9 protein expression in human HGC-27 cells incubated for 24 hrs by immunoblot analysis; type: functional, cell-based
How it was run: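 HGC-27 cells (1.0 × 10⁶ per 60 mm dish) were treated 24 h with 0.1% DMSO or compound (0.1, 0.5, 1 μM). Cells were lysed in RIPA with PMSF and phosphatase inhibitor, and protein measured by BCA. Lysates were run on 8–12% SDS-PAGE, transferred to nitrocellulose and probed with primary antibodies overnight at 4 °C, then HRP secondary. Bands were detected by ECL and densitometry; at least triplicate.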

[8] = test system: HGC-27; experiment: Induction of apoptosis in human HGC-27 cells assessed as total apoptotic cells level at 1 uM incubated for 24 hrs by propidium iode and annexin V-FITC staining based flow cytometry; type: functional
How it was run: (§1)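 HGC-27 cells (1.0 × 10⁶ per 60 mm dish) were treated 24 h with 0.1% DMSO or compound (0.1, 0.5, 1 μM). Cells were stained with Annexin V-FITC in HEPES/NaCl/CaCl₂ binding buffer (pH 7.4) for 15 min at room temperature, then with PI for 10 min. About 10 000 events were acquired by flow cytometry to give viable, early apoptotic, late apoptotic and necrotic fractions.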

[9] = test system: HGC-27; experiment: Induction of apoptosis in human HGC-27 cells assessed as total apoptotic cells level at 0.1 uM incubated for 24 hrs by propidium iode and annexin V-FITC staining based flow cytometry; type: functional; how it was run: as §1
[10] = test system: HGC-27; experiment: Induction of apoptosis in human HGC-27 cells assessed as viable cells level at 1 uM incubated for 24 hrs by propidium iode and annexin V-FITC staining based flow cytometry (reference value: 96.0%); type: functional; how it was run: as §1
[11] = test system: HGC-27; experiment: Induction of apoptosis in human HGC-27 cells assessed as viable cells level at 0.1 uM incubated for 24 hrs by propidium iode and annexin V-FITC staining based flow cytometry (reference value: 96.0%); type: functional; how it was run: as §1
[12] = test system: HGC-27; experiment: Induction of apoptosis in human HGC-27 cells assessed as late apoptotic cells level at 1 uM incubated for 24 hrs by propidium iode and annexin V-FITC staining based flow cytometry (reference value: 0.86); type: functional; how it was run: as §1
[13] = test system: HGC-27; experiment: Induction of apoptosis in human HGC-27 cells assessed as late apoptotic cells level at 0.5 uM incubated for 24 hrs by propidium iode and annexin V-FITC staining based flow cytometry (reference value: 0.86%); type: functional; how it was run: as §1
[14] = test system: HGC-27; experiment: Induction of apoptosis in human HGC-27 cells assessed as necrotic cells level at 0.1 uM incubated for 24 hrs by propidium iode and annexin V-FITC staining based flow cytometry (reference value: 1.64%); type: functional; how it was run: as §1
[15] = test system: HGC-27; experiment: Induction of intracellular ROS generation in human HGC-27cells assessed as increase in fluorescence intensity at 0.5 uM incubated for 24 hrs by DCFH-DA staining-based flow cytometric analysis (reference value: 712); type: functional
[16] = target: T1, Vascular endothelial growth factor receptor 2 (Homo sapiens, UniProt P35968); experiment: Inhibition of VEGFR2 in human HGC-27 cells assessed as reduction in VEGFR-2 phosphorylation after 24 hrs by westernblot analysis; type: cell-based
How it was run: (§2)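 HGC-27 cells (1.0 × 10⁶ per 60 mm dish) were treated 24 h with 0.1% DMSO or compound (0.1, 0.5, 1 μM). RIPA lysates with phosphatase inhibitor were quantified by BCA and resolved on 8–12% SDS-PAGE onto nitrocellulose. Blots were probed for p-VEGFR-2 (Tyr1175), p-PI3K (Tyr607), p-AKT (Thr308) and p-mTOR (Ser2448), with ECL detection and densitometry; mean ± SEM.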

[17] = test system: HUVEC; experiment: Antiangiogenic activity against HUVEC cells assessed as reduction in VEGF-induced total branching points at 1 to 10 uM incubated for 12 hrs by matrigel-based assay; type: functional, cell-based; details: Homo sapiens, dose 1-10 µM
How it was run: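 HUVECs at 4 × 10⁵ cells/mL seeded on Matrigel that had been polymerized 1 h at 37 °C. Cells were stimulated with 20 ng/mL VEGF and treated with compound (1, 2.5, 5 and 10 μM) or 0.1% DMSO vehicle for 12 h at 37 °C. Tubes were imaged by inverted microscopy. Tube length, surface area and branch points were quantified as pixel area.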

[18] = test system: HUVEC; experiment: Cytotoxicity against HUVEC cells at 1 to 5 uM after 72 hrs by MTT assay; type: cell-based; details: human, dose 1-5 µM
How it was run: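 HUVECs grown in ECM with 1% ECGS and 10% FBS were seeded at 5 × 10³ per well and attached 24 h. Cells were exposed to compound at 1, 2.5 and 5 μM for 72 h at 37 °C. Viability was read by MTT: 4 h incubation, DMSO solubilization, absorbance at 490 nm.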

[19] = target: T1, Vascular endothelial growth factor receptor 2; experiment: Inhibition of VEGFR2 in human HGC-27 cells assessed as downregulation of Akt phosphorylation at […] at 0.1 to 1 uM after 24 hrs by Westernblot analysis; type: cell-based; details: dose 0.1-1 µM; how it was run: as §2
[20] = target: T1, Vascular endothelial growth factor receptor 2; experiment: Inhibition of VEGFR2 in human HGC-27 cells assessed as downregulation of mTOR phosphorylation at Ser2448 at 0.1 to 1 uM after 24 hrs by Westernblot analysis; type: cell-based; details: dose 0.1-1 µM; how it was run: as §2
[21] = test system: HGC-27; experiment: Induction of apoptosis in human HGC-27 cells assessed as downregulation of Bcl-xl protein expression at incubated for 24 hrs by western blot analysis; details: dose 0.1-1 µM

T1 sequence (P35968 whole entry): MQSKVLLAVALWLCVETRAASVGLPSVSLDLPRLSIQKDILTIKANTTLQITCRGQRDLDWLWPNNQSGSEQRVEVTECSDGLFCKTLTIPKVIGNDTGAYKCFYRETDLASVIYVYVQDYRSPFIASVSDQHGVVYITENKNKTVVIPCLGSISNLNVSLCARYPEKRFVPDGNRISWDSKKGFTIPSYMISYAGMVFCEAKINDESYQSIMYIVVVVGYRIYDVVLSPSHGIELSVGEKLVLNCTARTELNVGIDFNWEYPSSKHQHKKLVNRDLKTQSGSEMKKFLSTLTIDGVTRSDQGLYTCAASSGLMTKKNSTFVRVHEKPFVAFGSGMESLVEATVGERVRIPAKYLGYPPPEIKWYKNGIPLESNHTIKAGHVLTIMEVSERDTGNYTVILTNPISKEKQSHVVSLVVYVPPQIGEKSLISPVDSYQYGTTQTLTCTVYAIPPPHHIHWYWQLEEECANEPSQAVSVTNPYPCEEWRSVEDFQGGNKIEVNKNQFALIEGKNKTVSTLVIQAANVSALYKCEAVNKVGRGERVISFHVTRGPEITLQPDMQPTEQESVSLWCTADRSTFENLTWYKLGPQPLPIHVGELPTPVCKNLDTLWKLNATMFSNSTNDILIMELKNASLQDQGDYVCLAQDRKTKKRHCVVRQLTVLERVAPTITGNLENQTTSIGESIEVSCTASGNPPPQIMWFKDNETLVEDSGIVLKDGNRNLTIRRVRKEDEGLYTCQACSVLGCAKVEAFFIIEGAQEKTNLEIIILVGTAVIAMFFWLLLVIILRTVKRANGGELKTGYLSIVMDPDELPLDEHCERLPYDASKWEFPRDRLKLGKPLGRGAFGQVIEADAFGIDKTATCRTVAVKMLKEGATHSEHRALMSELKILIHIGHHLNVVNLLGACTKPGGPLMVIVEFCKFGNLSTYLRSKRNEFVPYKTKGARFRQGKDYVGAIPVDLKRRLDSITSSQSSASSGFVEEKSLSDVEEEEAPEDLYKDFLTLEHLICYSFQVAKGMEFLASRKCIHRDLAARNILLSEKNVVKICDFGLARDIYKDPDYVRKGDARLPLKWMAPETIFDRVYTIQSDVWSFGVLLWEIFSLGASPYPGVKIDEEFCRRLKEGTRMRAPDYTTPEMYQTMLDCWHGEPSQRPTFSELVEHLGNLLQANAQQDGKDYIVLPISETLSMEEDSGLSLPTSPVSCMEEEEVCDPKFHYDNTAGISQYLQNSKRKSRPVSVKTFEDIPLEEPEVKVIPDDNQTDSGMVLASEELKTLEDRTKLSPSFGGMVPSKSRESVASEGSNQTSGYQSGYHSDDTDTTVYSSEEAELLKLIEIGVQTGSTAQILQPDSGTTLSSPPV

**Q.** Which inhibition at 1 µM [1] does the source give for `CC(=O)Nc1n[nH]c2cc(-c3cnn(CC(=O)Nc4ccc(C)c(C(F)(F)F)c4)c3)ccc12` here?
**A.** Its inhibition at 1 µM is 100%.

**Q.** What about the inhibition at 0.5 µM [2] of the same compound?
**A.** The inhibition at 0.5 µM was 9.5%.

**Q.** And the Activity [3]?
**A.** Its Activity is 212.

**Q.** What about the Activity [4] of the same compound?
**A.** The Activity was 87.

**Q.** And the Activity [5]?
**A.** The Activity was 22.

**Q.** And the inhibition [6]?
**A.** The inhibition was “Dose-Dependent Effect”.

**Q.** What about the inhibition [7] of the same compound?
**A.** The inhibition was “Dose-Dependent Effect”.

**Q.** What about the Activity [8] of the same compound?
**A.** The Activity was 28.8%.

**Q.** And the Activity [9]?
**A.** The Activity was 7.42%.

**Q.** And the Activity [10]?
**A.** The Activity was 61.6%.

**Q.** What about the Activity [11] of the same compound?
**A.** The Activity was 90.5%.

**Q.** What about the Activity [12] of the same compound?
**A.** Its Activity is 17%.

**Q.** What about the Activity [13] of the same compound?
**A.** Its Activity is 11.2%.

**Q.** And the Activity [14]?
**A.** The Activity was 2.12%.

**Q.** What about the Flu intensity [15] of the same compound?
**A.** Its Flu intensity is 945.

**Q.** And the inhibition [16]?
**A.** Its inhibition is “Dose-Dependent Effect”.

**Q.** And the Activity [17]?
**A.** Its Activity is “Active”.

**Q.** What about the Activity [18] of the same compound?
**A.** Its Activity is “Non-Toxic”.

**Q.** And the inhibition [19]?
**A.** The inhibition was “Active”.

**Q.** And the inhibition [20]?
**A.** The inhibition was “Active”.

**Q.** What about the Activity [21] of the same compound?
**A.** Its Activity is “Dose-Dependent Effect”.
